In general, inhibition in vivo refers to how much of the control response was suppressed. Broadly, the inhibition is the relative decrease from the control value, in per cent. By IC50 is commonly meant the concentration at which inhibition is half-maximal.

Assay [1] deals with Rattus norvegicus. In words: In vivo ventral prostate weights in juvenile castrated rats treated with testosterone propionate (1 mg/kg). It is filed as functional, Prostate gland. In outline: (§1)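 Male rats castrated at 21 days old by scrotal incision under ether anaesthesia; eight groups of eight. One week later, testosterone propionate 1 mg/kg and test agent or vehicle in oil given once daily for 4 days. Testosterone and test agent were given by separate sc injections, or the test agent was given orally. Test doses 11.3–12.2 mg/kg, 10 times equimolar to finasteride 1 mg/kg.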

In assay [2] the test system is Rattus norvegicus. The experiment in a line: Mean percentage of inhibition of the T-induced hypertrophic response was calculated according to the equation %inhibition = 100 x (Ct-D)/(Ct-Cc) at a dose 1 mg/kg by subcutaneous administration. The assay is classed as functional. As to conditions: sc. The essentials: as §1
The test system of assay [3] is Rattus norvegicus. In words: In vivo ventral prostate weights in juvenile castrated rats treated with testosterone propionate (11.3 mg/kg) + compound, by subcutaneous administration. The assay is classed as functional, Prostate gland.
In assay [4] the target is T1, 3-oxo-5-alpha-steroid 4-dehydrogenase 1 (Homo sapiens) (UniProt P18405).
T1 sequence (whole entry): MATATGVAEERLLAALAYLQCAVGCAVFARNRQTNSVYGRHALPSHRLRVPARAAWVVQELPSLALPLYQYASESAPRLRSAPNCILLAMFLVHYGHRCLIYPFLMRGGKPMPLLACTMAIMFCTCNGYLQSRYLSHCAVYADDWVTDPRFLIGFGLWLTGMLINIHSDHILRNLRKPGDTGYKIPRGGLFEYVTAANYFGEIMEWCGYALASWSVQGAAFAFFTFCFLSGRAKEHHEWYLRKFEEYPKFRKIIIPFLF
In words: Inhibition of Steroid 5-alpha-reductase type I of human DU 145 prostatic tumor cell line, at 10 uM. In outline:
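Intact DU145 cells (type 1 source) seeded at 180 000/well and left to adhere overnight. Compound added in DMSO to complete medium, then 6 h at 37 °C in 5% CO2 with [³H]androstenedione, 5 nM. Medium extracted twice with ether, steroids separated by radio-HPLC. Product formed expressed as % of triplicate no-inhibitor controls; screened at 10 μM.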

In assay [5] the target is T2, 3-oxo-5-alpha-steroid 4-dehydrogenase 2 (Homo sapiens) (UniProt P31213).
T2 sequence (whole entry): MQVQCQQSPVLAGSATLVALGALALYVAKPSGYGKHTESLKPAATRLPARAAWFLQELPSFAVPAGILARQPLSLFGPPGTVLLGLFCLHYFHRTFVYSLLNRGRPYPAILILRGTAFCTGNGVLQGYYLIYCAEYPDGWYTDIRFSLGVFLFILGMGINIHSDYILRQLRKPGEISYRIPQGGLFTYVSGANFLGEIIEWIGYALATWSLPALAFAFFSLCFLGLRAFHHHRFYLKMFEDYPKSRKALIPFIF
The experiment in a line: Percent of inhibition at 10 benign prostatic hyperplasia (BPH) tissue. Particulars: concentration not given here. The essentials:
(§2)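 Human BPH prostate 105000g pellet (nuclei, mitochondria, microsomes) prepared in citrate buffer pH 5.5. Incubation of about 125 μg protein for 30 min at 37 °C in 40 mM citrate pH 5.5 with 100 μM NADPH, 0.21 μM [1,2-³H]testosterone and 2% DMSO. Reaction stopped with NaOH, steroids extracted with ether, T/DHT separated by radio-HPLC. Single 10 μM test or IC50; duplicates.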

Assay [6] concerns the target T3, 3-oxo-5-alpha-steroid 4-dehydrogenase 1 (Rattus norvegicus) (UniProt P24008).
T3 sequence (whole entry): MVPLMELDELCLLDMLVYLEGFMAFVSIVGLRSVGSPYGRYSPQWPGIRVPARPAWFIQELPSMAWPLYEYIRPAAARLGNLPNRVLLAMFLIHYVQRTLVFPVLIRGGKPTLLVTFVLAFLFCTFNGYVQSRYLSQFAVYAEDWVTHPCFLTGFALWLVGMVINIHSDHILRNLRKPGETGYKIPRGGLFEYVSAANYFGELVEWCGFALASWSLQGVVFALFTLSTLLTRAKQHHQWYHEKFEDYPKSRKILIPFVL
In words: Inhibition of Steroid 5-alpha-reductase type I of rat ventral prostate (RVP). The arrangement: concentration or dose not given beside the values. The assay is classed as tissue-based. As to conditions: Prostate gland, concentration not given here. In outline:
(§3)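 Rat ventral prostate 105000g pellet made in 20 mM phosphate pH 6.6 with […] and 1 mM DTT at 0–4 °C. About 250 μg protein incubated 30 min at 37 °C in 40 mM phosphate pH 6.6 with 200 μM NADPH, 0.21 μM [1,2-³H]testosterone and 2% DMSO. Ether extraction, radio-HPLC of T and DHT. % inhibition at 10 μM or IC50; duplicates.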

Assay [7] addresses T4, 3-oxo-5-alpha-steroid 4-dehydrogenase 2 (Rattus norvegicus) (UniProt P31214).
T4 sequence (whole entry): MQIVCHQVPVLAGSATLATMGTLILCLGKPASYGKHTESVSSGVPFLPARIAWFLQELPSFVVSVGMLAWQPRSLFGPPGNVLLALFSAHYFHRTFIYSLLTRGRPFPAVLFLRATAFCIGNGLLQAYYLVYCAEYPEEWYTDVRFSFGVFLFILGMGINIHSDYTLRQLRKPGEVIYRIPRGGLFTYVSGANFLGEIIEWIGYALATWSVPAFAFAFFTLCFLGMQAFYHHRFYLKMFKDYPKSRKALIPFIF
The experiment in a line: (§4) Inhibition of Steroid 5-alpha-reductase type 2 of rat ventral prostate (RVP). Further details: concentration or dose not given beside the values. As to conditions: Prostate gland, concentration not given here. The essentials: (§5)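 Type 2 source: rat ventral prostate homogenized in citrate buffer pH 5.5, 105000g pellet. About 250 μg protein incubated 30 min at 37 °C in 40 mM citrate pH 5.5 with 200 μM NADPH, 0.21 μM [1,2-³H]testosterone and 2% DMSO. NaOH stop, ether extraction, radio-HPLC of T/DHT. Result given as % inhibition at 10 μM or IC50, run in duplicate.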

Assay [8] addresses T5, 3-oxo-5-alpha-steroid 4-dehydrogenase 2 (Rattus norvegicus, UniProt P31214).
T5 sequence (P31214 whole entry): T4 sequence (whole entry)
The description is as §4. The assay is classed as tissue-based, Prostate gland. In outline:
as §5

Assay [9] concerns the target T6, 3-oxo-5-alpha-steroid 4-dehydrogenase 1 (Rattus norvegicus, UniProt P24008).
T6 sequence (P24008 whole entry): T3 sequence (whole entry)
The experiment in a line: Inhibition of Steroid 5-alpha-reductase type I from rat ventral prostate (RVP). The assay is classed as tissue-based, Prostate gland. In outline: as §3

The target of assay [10] is T7, 3-oxo-5-alpha-steroid 4-dehydrogenase 1 (Homo sapiens, UniProt P18405).
T7 sequence (P18405 whole entry): T1 sequence (whole entry)
In words: In vitro inhibitory activity against Steroid 5-alpha-reductase type I of human DU 145 prostatic tumor cell line. In outline:
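Intact human prostatic carcinoma DU145 cells (type 1 enzyme source), seeded at 180 000 cells/well and left to adhere overnight, incubated 6 h at 37 °C in 5% CO2 with compound in DMSO in complete medium; substrate tritiated androstenedione 5 nM. Medium extracted with diethyl ether, steroids separated by radio-HPLC. Screened at 10 μM, duplicate; product formed as % of uninhibited control.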

The target of assay [11] is T8, 3-oxo-5-alpha-steroid 4-dehydrogenase 2 (Homo sapiens, UniProt P31213).
T8 sequence (P31213 whole entry): T2 sequence (whole entry)
The experiment in a line: Inhibition of Steroid 5-alpha-reductase type 2 from human benign prostatic hyperplasia (BPH) tissue. The essentials:
as §2

In assay [12] the test system is Rattus norvegicus. The experiment in a line: Mean percentage of inhibition of the T-induced hypertrophic response was calculated according to the equation %inhibition = 100 x (Ct-D)/(Ct-Cc) at a dose 12.2 mg/kg by subcutaneous administration. Particulars: sc. It is filed as functional. The essentials:
as §1

Assay [13] deals with Rattus norvegicus. In words: In vivo ventral prostate weights in juvenile castrated rats treated with testosterone propionate (11.3 mg/kg) compound, by subcutaneous administration. It is filed as functional, Prostate gland. In outline: as §1
Assay [14] has as its system Rattus norvegicus. The experiment in a line: Mean percentage of inhibition of the T-induced hypertrophic response was calculated according to the equation %inhibition = 100 x (Ct-D)/(Ct-Cc) at a dose 11.8 mg/kg by subcutaneous administration. The assay is classed as functional. As to conditions: sc. The essentials:
as §1

Assay [15] concerns the target T2, 3-oxo-5-alpha-steroid 4-dehydrogenase 2 (Homo sapiens). In words: Percent of inhibition against Steroid 5-alpha-reductase type 2 of human uM. Particulars: concentration not given here. In outline: as §2
Assay [16] addresses T6, 3-oxo-5-alpha-steroid 4-dehydrogenase 1. The experiment in a line: In vitro inhibitory activity against Steroid 5-alpha-reductase type I of rat ventral prostate (RVP). It is filed as tissue-based, Prostate gland. In outline: as §3
For assay [17], the system named is Rattus norvegicus. In words: Mean percentage of inhibition of the T-induced hypertrophic response was calculated according to the equation %inhibition = 100 x (Ct-D)/(Ct-Cc) at a dose 11.3 mg/kg by oral administration. The assay is classed as functional. The essentials:
as §1

Assay [18] has as its system Rattus norvegicus. In words: In vivo ventral prostate weights in juvenile castrated rats treated with testosterone propionate (11.3 mg/kg) compound, by oral administration. It is filed as functional, Prostate gland. In outline:
as §1

Assay [19] has as its system Rattus norvegicus. In words: Mean percentage of inhibition of the T-induced hypertrophic response was calculated according to the equation %inhibition = 100 x (Ct-D)/(Ct-Cc) at a dose 11.3 mg/kg by subcutaneous administration. The assay is classed as functional. As to conditions: sc. The essentials:
as §1

Regarding `CCC(=O)O[C@H]1CC[C@H]2[C@@H]3CCC4=CC(=O)CC[C@]4(C)[C@H]3CC[C@]12C` [TESTOSTERONE PROPIONATE], the Weight in the assay with Rattus norvegicus [1] is reported as 41.6 (mg of prostate) (100g of body weight)-1.
For `CC(C)(C)NC(=O)C1CC[C@@]2(C)[C@@H]3CC[C@H]4NC(=O)C=C[C@]4(C)[C@H]3CC[C@]12C.CCC(=O)O[C@H]1CC[C@H]2[C@@H]3CCC4=CC(=O)CC[C@]4(C)[C@H]3CC[C@]12C` (stereo not given in full), the inhibition in vivo at 1 mg/kg in the assay with Rattus norvegicus [2] was 76%. Moreover, the Weight in the assay with Rattus norvegicus [3] is given as 20.5 (mg of prostate) (100g of body weight)-1.
Take `O=C(O)c1cccc(C=C2CCN(C(=O)C(c3ccccc3)c3ccccc3)CC2)c1`: the inhibition in assay [4] was found to be 6%; in assay [5], 57%; in assay [6], 49%; in assay [7], 43%.
On to `CC(C)(C)NC(=O)[C@H]1CC[C@H]2[C@@H]3CC[C@H]4NC(=O)C=C[C@]4(C)[C@H]3CC[C@]12C` [FINASTERIDE], for which the concentration for half-maximal inhibition (IC50) in [8] was 11 nM; in assay [9], 10 nM; in assay [10], 41 nM; in assay [11] it was 5 nM.
For the molecule `CCC(=O)O[C@H]1CC[C@H]2[C@@H]3CCC4=CC(=O)CC[C@]4(C)[C@H]3CC[C@]12C.O=C(O)Cc1ccc(C=C2CCN(C(=O)C(C3CCCCC3)C3CCCCC3)CC2)c(F)c1`, the inhibition in vivo at 12.2 mg/kg with Rattus norvegicus [12] was 55%. Also, the Weight in the assay with Rattus norvegicus [13] is given as 26.4 (mg of prostate) (100g of body weight)-1.
With `CC(C)(C)OC(=O)N1CCC(Oc2ccc(C(=O)O)cc2)CC1`, the inhibition in assay [4] stood at 2%; in assay [5] it was 7.8%; in assay [6] it was 4%; in assay [7], 12%.
Turning to `CCC(=O)O[C@H]1CC[C@H]2[C@@H]3CCC4=CC(=O)CC[C@]4(C)[C@H]3CC[C@]12C.O=C(O)c1ccc(C=C2CCN(C(=O)C(C3CCCCC3)C3CCCCC3)CC2)c(F)c1`, in the assay on Rattus norvegicus [14], the inhibition in vivo at 11.8 mg/kg was 47%. For the same molecule, the Weight in the assay on Rattus norvegicus [13] was 28.6 (mg of prostate) (100g of body weight)-1.
For `O=C(O)c1ccc(OC2CCN(C(=O)N(c3ccccc3)c3ccccc3)CC2)cc1`, the inhibition in assay [15] came to 68%; in [4], 10%; in assay [6], 53%; in assay [7], 50%.
`O=C(O)c1ccc(C=C2CCN(C(=O)C(C3CCCCC3)C3CCCCC3)CC2)c(F)c1`: the figures for the half-maximal inhibitory concentration (IC50) in [8], in assay [16] and in assay [11] were 3000 nM, 1800 nM and 11 nM, respectively.
With `CCC(=O)O[C@H]1CC[C@H]2[C@@H]3CCC4=CC(=O)CC[C@]4(C)[C@H]3CC[C@]12C.O=C(O)c1ccc(C=C2CCN(C(=O)C(C3CCCCC3)C3CCCCC3)CC2)cc1`, the values for the inhibition in vivo at 11.3 mg/kg in the assay on Rattus norvegicus [17] and in the assay with Rattus norvegicus [19] were 36% and 49%, respectively. For the same molecule, the Weight was 31.6 (mg of prostate) (100g of body weight)-1 in the assay on Rattus norvegicus [18] and 27.9 (mg of prostate) (100g of body weight)-1 in the assay with Rattus norvegicus [13].

The record behind these values is ChEMBL document CHEMBL1135527, “Synthesis and evaluation of 2'-substituted 4-(4'-carboxy- or 4'-carboxymethylbenzylidene)-N-acylpiperidines: highly potent and in vivo active steroid 5alpha-reductase type 2 inhibitors” (J Med Chem, 2002).
